The subject of assay [1] is ERAP1 WT. As to the kind of experiment: Simple activation assay. Format: biochemical, human. The settings on record: 100 μM L-AMC, pH 8.0, 25 °C, 5 min; for activation of L-AMC hydrolysis over basal level: 100 μM peptide. In short, it runs like this:
(§1)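 ERAP1 enzyme: allotype-1, WT or point mutant, with a C-terminal His6 tag. It was expressed in Sf9 cells by baculovirus and purified by Ni-NTA and gel filtration. Assay: 1.5 µg ml-1 enzyme in 50 mM Tris/HCl pH 8.0, 0.1 M NaCl at 25 °C, with or without 100 µM 7-mer peptide activator. Hydrolysis of 100 µM L-AMC was followed for 5 min by AMC fluorescence (ex 380/em 460 nm), calibrated with AMC standards.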

Assay [2] deals with ERAP1 L734R. As to the kind of experiment: Simple activation assay. Format: biochemical, human. Conditions: 100 μM L-AMC, pH 8.0, 25 °C, 5 min. The method, boiled down: as §1
Assay [3] addresses T1, ERAP1 V737R (Homo sapiens, UniProt Q9NZ08, V737R). As to the kind of experiment: Simple activation assay. The settings on record: 100 μM L-AMC, pH 8.0, 25 °C, 5 min. In kind it is biochemical. In short, it runs like this: as §1
For assay [4], the target named is T1, ERAP1 V737R. As to the kind of experiment: Steady-state kinetics of L-AMC hydrolysis ± 7-mer peptide activator, V737R. In kind it is biochemical. Conditions: pH 8.0, 27 °C; for allosteric activation in steady state kinetics: 100 μM peptide, 0–2,000 μM L-AMC. In short, it runs like this: (§2)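 Steady-state kinetics used purified His6-tagged ERAP1 (allotype-1, WT or mutant) from baculovirus-infected Sf9 cells at 1.5 µg ml-1. Buffer was 50 mM Tris/HCl pH 8.0, 0.1 M NaCl at 27 °C, with L-AMC at 0–2,000 µM, with or without 100 µM 7-mer peptide. AMC release (ex 380/em 460 nm) was followed for 5 min. Initial rates from three time points (nmoles.min-1.µg-1) were curve-fitted for Vmax, K1/2 and Hill coefficient. Comparisons used Brown-Forsyth one-way ANOVA with Tukey's test.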

Assay [5] deals with ERAP1 F803R. As to the kind of experiment: Simple activation assay. In kind it is biochemical, human. Conditions: 100 μM L-AMC, pH 8.0, 25 °C, 5 min; for activation of L-AMC hydrolysis over basal level: 100 μM peptide. In short, it runs like this: as §1
In assay [6] the target is T2, ERAP1 L733R (Homo sapiens, UniProt Q9NZ08, L733R). As to the kind of experiment: Simple activation assay. In kind it is biochemical. Conditions: 100 μM L-AMC, pH 8.0, 25 °C, 5 min. In short, it runs like this:
as §1

The target in assay [7] is T3, ERAP1 I681R (Homo sapiens, UniProt Q9NZ08, I681R). As to the kind of experiment: Simple activation assay. In kind it is biochemical. The settings on record: 100 μM L-AMC, pH 8.0, 25 °C, 5 min. In short, it runs like this:
as §1

For a further assay, the system named is ERAP1 WT and variants. Format: biochemical, human. Conditions: 100 μM peptide; most enzyme variants; 0–2,000 μM L-AMC; pH 8.0; 27 °C. The method, boiled down: as §2
For assay [8], the system named is ERAP1 L734R. As to the kind of experiment: Steady-state kinetics of L-AMC hydrolysis ± 7-mer peptide activator, L734R. Format: biochemical, human. The settings on record: pH 8.0, 27 °C. The method, boiled down: as §2
Assay [9] deals with ERAP1 L734R (Homo sapiens, UniProt Q9NZ08, L734R). As to the kind of experiment: Allosteric activation of L-AMC hydrolysis, varying peptide effector, L734R. Format: biochemical. The settings on record: 0–2,000 μM peptide, 100 μM L-AMC, 27 °C, three independent repeats. In short, it runs like this:
(§3)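 Recombinant human ERAP1 (allotype-1, WT or Arg point mutant) carrying a C-terminal His6 tag, expressed in baculovirus-infected Sf9 cells and purified by Ni-NTA then gel filtration (full-length peak). 1.5 µg/ml enzyme with 100 µM L-AMC and 7-mer peptide activator varied 0–2,000 µM, in 50 mM Tris/HCl pH 8.0, 0.1 M NaCl, 27 °C, 5 min. AMC fluorescence read at ex 380/em 460 nm against AMC standards. Vmax and AC50 fitted to Michaelis-Menten.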

Assay [10] has as its target T1, ERAP1 V737R. As to the kind of experiment: Allosteric activation of L-AMC hydrolysis, varying peptide effector, V737R. Format: biochemical. The settings on record: 0–2,000 μM peptide, 100 μM L-AMC, 27 °C, three independent repeats. The method, boiled down:
as §3

Assay [11] addresses T3, ERAP1 I681R. As to the kind of experiment: Steady-state kinetics of L-AMC hydrolysis ± 7-mer peptide activator, I681R. In kind it is biochemical. Conditions: pH 8.0, 27 °C. The method, boiled down:
as §2

Assay [12] relates to ERAP1 WT. As to the kind of experiment: Steady-state kinetics of L-AMC hydrolysis ± 7-mer peptide activator, ERAP1 WT. In kind it is biochemical, human. The settings on record: pH 8.0, 27 °C. The method, boiled down: as §2
The target of assay [13] is T2, ERAP1 L733R. As to the kind of experiment: Allosteric activation of L-AMC hydrolysis, varying peptide effector, L733R. Format: biochemical. Conditions: 0–2,000 μM peptide, 100 μM L-AMC, 27 °C, three independent repeats. The method, boiled down:
as §3

Assay [14] has as its target T2, ERAP1 L733R. As to the kind of experiment: Steady-state kinetics of L-AMC hydrolysis ± 7-mer peptide activator, L733R. In kind it is biochemical. The settings on record: pH 8.0, 27 °C. The method, boiled down: as §2
Assay [15] relates to ERAP1 WT. As to the kind of experiment: Allosteric activation of L-AMC hydrolysis, varying peptide effector, ERAP1 WT. Conditions: 0–2,000 μM peptide, 100 μM L-AMC, 27 °C, three independent repeats. Format: biochemical, human. The method, boiled down:
as §3

Assay [16] concerns the target T3, ERAP1 I681R. As to the kind of experiment: Allosteric activation of L-AMC hydrolysis, varying peptide effector, I681R. The settings on record: 0–2,000 μM peptide, 100 μM L-AMC, 27 °C, three independent repeats. In kind it is biochemical. The method, boiled down:
as §3

The target in assay [17] is T4, ERAP1 F803R (Homo sapiens, UniProt Q9NZ08, F803R). As to the kind of experiment: Allosteric activation of L-AMC hydrolysis, varying peptide effector, F803R. Conditions: 0–2,000 μM peptide, 100 μM L-AMC, 27 °C, three independent repeats. Format: biochemical. In short, it runs like this: as §3
For assay [18], the target named is T4, ERAP1 F803R. As to the kind of experiment: Steady-state kinetics of L-AMC hydrolysis ± 7-mer peptide activator, F803R. Format: biochemical. The settings on record: pH 8.0, 27 °C. The method, boiled down:
as §2

For the next assay, the system named is ERAP1. The settings on record: cited from earlier work.
Assay [19] addresses ERAP1 F803R (Homo sapiens, UniProt Q9NZ08, F803R/R127P). As to the kind of experiment: N-terminal peptide trimming, LC-MS/MS, F803R. In kind it is biochemical. Conditions: from 11-mer KL1, pH 7.8, 30 °C, two independent experiments.
Assay [20] relates to ERAP1 WT. As to the kind of experiment: N-terminal peptide trimming, LC-MS/MS, ERAP1 WT. The settings on record: from 11-mer KL1, pH 7.8, 30 °C, two independent experiments. Format: biochemical, human.
Setting [21] is: 100 μM peptide, relative to wildtype.
[22] abbreviates: 100 μM peptide, 0–2,000 μM L-AMC.
Setting [23] is: 1.5 μg/ml enzyme, 50 mM Tris/HCl pH 8.0, 0.1 M NaCl, 5 min.
The mark [24] stands for this setting: read-out: AC50 (half maximal activation concentration), pH 8.0.
Setting [25] is: no peptide activator, three independent repeats.

“Also recorded” adds a separate entry of the source.

T4 sequence (Q9NZ08 whole entry F803R): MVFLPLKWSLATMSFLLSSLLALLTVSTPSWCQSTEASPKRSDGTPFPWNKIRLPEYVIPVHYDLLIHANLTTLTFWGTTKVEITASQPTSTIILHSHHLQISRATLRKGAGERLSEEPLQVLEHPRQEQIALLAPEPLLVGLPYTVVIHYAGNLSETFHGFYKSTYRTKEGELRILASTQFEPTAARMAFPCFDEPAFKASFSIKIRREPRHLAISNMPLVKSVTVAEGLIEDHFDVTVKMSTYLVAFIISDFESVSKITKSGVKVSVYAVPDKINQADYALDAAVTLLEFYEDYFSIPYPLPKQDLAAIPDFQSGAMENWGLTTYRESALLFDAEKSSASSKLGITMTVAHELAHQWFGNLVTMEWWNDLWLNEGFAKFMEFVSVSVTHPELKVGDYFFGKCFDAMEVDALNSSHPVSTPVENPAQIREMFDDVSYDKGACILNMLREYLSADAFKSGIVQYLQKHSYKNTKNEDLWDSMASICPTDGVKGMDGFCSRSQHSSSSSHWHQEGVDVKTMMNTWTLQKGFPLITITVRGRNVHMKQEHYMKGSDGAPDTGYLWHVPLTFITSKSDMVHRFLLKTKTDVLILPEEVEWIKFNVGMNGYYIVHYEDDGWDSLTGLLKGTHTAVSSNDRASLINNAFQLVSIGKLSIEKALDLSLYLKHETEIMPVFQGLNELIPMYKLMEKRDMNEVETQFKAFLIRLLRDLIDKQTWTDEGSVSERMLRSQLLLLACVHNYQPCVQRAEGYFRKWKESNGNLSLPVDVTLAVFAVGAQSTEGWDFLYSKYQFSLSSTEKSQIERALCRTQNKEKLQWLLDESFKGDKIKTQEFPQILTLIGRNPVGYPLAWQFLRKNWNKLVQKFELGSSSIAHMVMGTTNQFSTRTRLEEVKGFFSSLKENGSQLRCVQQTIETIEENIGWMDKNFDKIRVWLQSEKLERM
T2 sequence (Q9NZ08 whole entry L733R): as the sequence (Q9NZ08 whole entry F803R) above, with L733R, R803F counted along it
T1 sequence (Q9NZ08 whole entry V737R): as the sequence (Q9NZ08 whole entry F803R) above, with V737R, R803F counted along it
T3 sequence (Q9NZ08 whole entry I681R): as the sequence (Q9NZ08 whole entry F803R) above, with I681R, R803F counted along it
Chain of ERAP1 L734R (Homo sapiens, UniProt Q9NZ08, L734R) (Q9NZ08 whole entry L734R): as the sequence (Q9NZ08 whole entry F803R) above, with L734R, R803F counted along it
Chain of ERAP1 F803R (Homo sapiens, UniProt Q9NZ08, F803R/R127P) (Q9NZ08 whole entry R127P/F803R): as the sequence (Q9NZ08 whole entry F803R) above, with R127P counted along it

With IINFEKE, the “activation of L-AMC hydrolysis over basal level” value in the assay on ERAP1 WT [1] is “not activated significantly above their basal levels; also recorded: did not show significant difference from their respective basal activity”; in the assay on ERAP1 L734R [2] (100 μM peptide), “not activated significantly above their basal levels”; at ERAP1 V737R [3] (100 μM peptide), “slight but significant activation”; with ERAP1 F803R [5] it was “not activated significantly above their basal levels; also recorded: did not show significant difference from their respective basal activity”; on ERAP1 L733R [6] (100 μM peptide), “not activated significantly above their basal levels; also recorded: did not show significant difference from their respective basal activity”; on ERAP1 I681R [7] (100 μM peptide), “not activated significantly above their basal levels”. Besides, the “activation of L-AMC hydrolysis above basal activity” value at ERAP1 V737R [3] (100 μM peptide) is ~ 30%. The “allosteric activation in steady state kinetics” value on ERAP1 V737R [4] is “significantly activated; also recorded: not a very effective activator”. Further, the “change of sigmoidal curves, h values, or Vmax” value with ERAP1 WT and variants is “did not change much the sigmoidal curves”.

As to IINFEKL, the “activation of L-AMC hydrolysis over basal level” value is “significant increase” with ERAP1 WT [1]; “lowest activity in the presence of IINFEKL peptide and with the smallest activation from its basal activity” on ERAP1 V737R [3] (100 μM peptide); “significant increase” in the assay with ERAP1 F803R [5]. Besides, the results for the “allosteric activation compared to wildtype enzyme” value in the assay on ERAP1 L734R [2] (setting [21]), at ERAP1 L733R [6] (setting [21]) and on ERAP1 I681R [7] (setting [21]) were approximately 55%, approximately 50% and “about 75%”, respectively. Moreover, the “allosteric activation in steady state kinetics” value is listed as “significant or dramatic increase of Vmax” in the assay with ERAP1 L734R [8] (setting [22]); “significant or dramatic increase of Vmax” on ERAP1 V737R [4]; “significant or dramatic increase of Vmax” on ERAP1 I681R [11] (setting [22]); “significant or dramatic increase of Vmax; also recorded: effective allosteric activator” with ERAP1 WT [12] (setting [22]); “significant or dramatic increase of Vmax” on ERAP1 L733R [14] (setting [22]); “significant or dramatic increase of Vmax; also recorded: effective allosteric activator” at ERAP1 F803R [18] (setting [22]). Besides, the “Vmax of L-AMC hydrolysis, peptide activator varied” value at ERAP1 L734R [9] (setting [23]) came out at 112 ± 8 nmol/min/µg; on ERAP1 V737R [10] (setting [23]), 62 ± 7 nmol/min/µg; at ERAP1 L733R [13] (setting [23]), 211 ± 10 nmol/min/µg; in the assay on ERAP1 WT [15] (setting [23]) it was 241 ± 6 nmol/min/µg; on ERAP1 I681R [16] (setting [23]) it was 175 ± 54 nmol/min/µg; on ERAP1 F803R [17] (setting [23]) it was 217 ± 9 nmol/min/µg. For the same compound, the AC50 on ERAP1 L734R [9] (setting [24]) stood at 580 ± 120 µM; on ERAP1 V737R [10] (setting [24]), 590 ± 170 µM; on ERAP1 L733R [13] (setting [24]) it was 440 ± 60 µM; with ERAP1 WT [15] (setting [24]), 80 ± 10 µM; at ERAP1 I681R [16] (setting [24]) it was 1460 ± 840 µM; at ERAP1 F803R [17] (setting [24]) it was 170 ± 30 µM.

For the compound QLESIINFEKL [KL1], the “processing by ERAP1” value in the assay on ERAP1 is listed as “efficiently processed by ERAP1”.

On to `Cc1cc(=O)oc2cc(NC(=O)[C@@H](N)CC(C)C)ccc12` [L-AMC, leucine-7-amido-4-methyl-coumarin, reference compound], for which the “basal L-AMC hydrolysis” value is “low but detectable basal level” in the assay with ERAP1 WT [1] (no peptide); “low but detectable basal level; also recorded: higher than the other mutant enzymes and the WT enzyme” with ERAP1 L734R [2] (no peptide); “low but detectable basal level” at ERAP1 V737R [3] (no peptide); “low but detectable basal level” in the assay on ERAP1 F803R [5] (no peptide); “low but detectable basal level” on ERAP1 L733R [6] (no peptide); “low but detectable basal level; also recorded: higher than the other mutant enzymes and the WT enzyme” on ERAP1 I681R [7] (no peptide). Besides, the “Hill coef. (h)” value in the assay on ERAP1 L734R [8] (setting [25]) turned out to be 1.3; at ERAP1 V737R [4] (setting [25]) it was 1.9; at ERAP1 I681R [11] (setting [25]), 1.8; in the assay with ERAP1 WT [12] (setting [25]), 2.6; on ERAP1 L733R [14] (setting [25]), 1.5. The “K1/2 (half-Vmax concentration of L-AMC)” value came to 0.33 ± 0.09 mM in the assay with ERAP1 L734R [8] (setting [25]); 0.52 ± 0.09 mM at ERAP1 V737R [4] (setting [25]); 0.23 ± 0.04 mM at ERAP1 I681R [11] (setting [25]); 0.38 ± 0.05 mM with ERAP1 WT [12] (setting [25]); 0.19 ± 0.03 mM on ERAP1 L733R [14] (setting [25]); 0.39 ± 0.06 mM on ERAP1 F803R [18] (setting [25]).

Take LESIINFEKL [KL2]: the “time after which the amount of 10-mer product began to decrease” value at ERAP1 F803R [19] and in the assay on ERAP1 WT [20] was more than 10 min throughout.

These data come from PMC10841542 (Immunology, 2023).
